In brackets after ≈: the same amount, converted by molar mass.
T1: Class D beta-lactamase (Brachyspira pilosicoli) (UniProt Q50H31)
T1 sequence (whole entry): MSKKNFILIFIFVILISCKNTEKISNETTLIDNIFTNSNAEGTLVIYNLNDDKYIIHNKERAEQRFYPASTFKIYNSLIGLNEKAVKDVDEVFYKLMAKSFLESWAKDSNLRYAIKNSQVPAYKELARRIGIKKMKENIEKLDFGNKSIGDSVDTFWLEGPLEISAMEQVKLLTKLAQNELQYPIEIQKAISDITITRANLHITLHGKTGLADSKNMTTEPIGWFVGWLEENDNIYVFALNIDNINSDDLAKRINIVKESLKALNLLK

T2: Class D beta-lactamase (Brachyspira pilosicoli, UniProt Q50H31)
T2 sequence (Q50H31 whole entry): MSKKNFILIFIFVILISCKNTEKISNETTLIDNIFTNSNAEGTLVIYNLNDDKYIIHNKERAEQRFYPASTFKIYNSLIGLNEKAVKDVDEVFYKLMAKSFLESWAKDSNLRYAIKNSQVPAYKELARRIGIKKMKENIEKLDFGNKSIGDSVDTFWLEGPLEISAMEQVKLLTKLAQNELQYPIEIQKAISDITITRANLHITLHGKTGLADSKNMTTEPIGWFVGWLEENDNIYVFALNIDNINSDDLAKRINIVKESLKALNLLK


What was measured:
[1] = Ratio of Kcat to Km for beta-lactamase FUS1 assessed as compound hydrolysis by spectrophotometry
[2] = Activity of beta-lactamase FUS1 assessed as compound hydrolysis by spectrophotometry
[3] = Activity of beta-lactamase FUS1 assessed as compound hydrolysis by spectrophotometry relative to benzyl-penicillin; set-up: scale not given: the % may be the effect or the level left
[4] = target: T1, Class D beta-lactamase (Brachyspira pilosicoli); experiment: Activity of Brachyspira pilosicoli beta-lactamase OXA-63 expressed in Escherichia coli BL21 (DE3) assessed as compound hydrolysis by spectrophotometry relative to oxacillin; set-up: scale not given: the % may be the effect or the level left
Brachyspira pilosicoli [5] = experiment: Antimicrobial activity against Brachyspira pilosicoli 80.10 without producing beta-lactamase OXA-63 by disc diffusion method; assay type: functional
How it was run: (§1)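 Disk diffusion was done on Mueller-Hinton agar supplemented with 5% sheep blood, following Comité de l'Antibiogramme de la Société Française de Microbiologie standards. Plates were incubated in an anaerobic jar at 37°C for 3 days.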

Escherichia coli [6] = experiment: Antimicrobial activity against Escherichia coli JM83 without producing beta-lactamase OXA-63 after 3 days by Etest; assay type: functional
Escherichia coli [7] = experiment: Antimicrobial activity against Escherichia coli JM83 harboring beta-lactamase OXA-63 after 3 days by Etest; assay type: functional
How it was run: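 MICs for E. coli JM83 transformants were read by Etest on Mueller-Hinton agar. Transformants were selected on BHI agar with ampicillin 50 µg/ml and kanamycin 40 µg/ml.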

Brachyspira pilosicoli [8] = experiment: Antimicrobial activity against beta-lactamase OXA-63 producing Brachyspira pilosicoli isolate BM4442 isolated from feces of patient with diarrhea by disc diffusion method; assay type: functional; how it was run: as §1
Class D beta-lactamase = target: T2, Class D beta-lactamase; experiment: Inhibition of Brachyspira pilosicoli beta-lactamase OXA-63 expressed in Escherichia coli BL21 (DE3) assessed as reduction in nitrocefin hydrolysis by spectrophotometry relative to oxacillin
How it was run: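 C-terminal His6-tagged OXA-63 was expressed in E. coli BL21(DE3)pLys with 0.5 mM IPTG for 4 h at 28°C and purified by nickel affinity. Enzyme (50 to 150 nM) was preincubated with inhibitor for 30 min at 25°C in 100 mM sodium phosphate, pH 7.0. 100 µM nitrocefin was then added, and initial hydrolysis rates were read spectrophotometrically. IC50 was the concentration halving the rate.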

[9] = substrate: CC1(C)S[C@@H]2[C@H](NC(=O)Cc3ccccc3)C(=O)N2[C@H]1C(=O)O; experiment: (§2) Ratio of Kcat to Km for Brachyspira pilosicoli beta-lactamase OXA-63 expressed in Escherichia coli BL21 (DE3) assessed as compound hydrolysis by spectrophotometry
[10] = substrate: CC1(C)S[C@@H]2[C@H](NC(=O)C(C(=O)O)c3ccccc3)C(=O)N2[C@H]1C(=O)O; experiment: as §2
[11] = substrate: CC1(C)S[C@@H]2[C@H](NC(=O)[C@H](N)c3ccccc3)C(=O)N2[C@H]1C(=O)O; experiment: as §2
[12] = substrate: CCN1CCN(C(=O)N[C@@H](C(=O)N[C@@H]2C(=O)N3[C@@H]2SC(C)(C)[C@@H]3C(=O)O)c2ccccc2)C(=O)C1=O; experiment: as §2
[13] = substrate: Cc1onc(-c2ccccc2)c1C(=O)N[C@@H]1C(=O)N2[C@@H]1SC(C)(C)[C@@H]2C(=O)O; experiment: as §2
[14] = substrate: CC1(C)S[C@@H]2[C@H](NC(=O)Cc3ccccc3)C(=O)N2[C@H]1C(=O)O; experiment: (§3) Activity of Brachyspira pilosicoli beta-lactamase OXA-63 expressed in Escherichia coli BL21 (DE3) assessed as compound hydrolysis by spectrophotometry
[15] = substrate: CC1(C)S[C@@H]2[C@H](NC(=O)C(C(=O)O)c3ccccc3)C(=O)N2[C@H]1C(=O)O; experiment: as §3
[16] = substrate: CC1(C)S[C@@H]2[C@H](NC(=O)[C@H](N)c3ccccc3)C(=O)N2[C@H]1C(=O)O; experiment: as §3
[17] = substrate: CO/N=C(\C(=O)N[C@@H]1C(=O)N2C(C(=O)O)=C(COC(N)=O)CS[C@H]12)c1ccco1; experiment: as §3
[18] = substrate: CCN1CCN(C(=O)N[C@@H](C(=O)N[C@@H]2C(=O)N3[C@@H]2SC(C)(C)[C@@H]3C(=O)O)c2ccccc2)C(=O)C1=O; experiment: as §3
[19] = substrate: CC(=O)OCC1=C(C(=O)O)N2C(=O)[C@@H](NC(=O)Cc3cccs3)[C@H]2SC1; experiment: as §3
[20] = substrate: Cc1onc(-c2ccccc2)c1C(=O)N[C@@H]1C(=O)N2[C@@H]1SC(C)(C)[C@@H]2C(=O)O; experiment: as §3

Molecule	kcat/Km [1]	Km [2] [µM]	kcat [2] [s⁻¹]	MIC (Brachyspira pilosicoli [5]) [µg/mL]	MIC (Escherichia coli [6]) [µg/mL]	MIC (Escherichia coli [7]) [µg/mL]	MIC (Brachyspira pilosicoli [8]) [µg/mL]	other results
CC(=O)OCC1=C(C(=O)O)N2C(=O)[C@@H](NC(=O)Cc3cccs3)[C@H]2SC1	8.7 ×10⁵ /M/s	47	4.1	–	–	–	–	Activity [3]: 0.1%
CC1(C)S[C@@H]2[C@H](NC(=O)[C@H](N)c3ccccc3)C(=O)N2[C@H]1C(=O)O	5.7 ×10⁵ /M/s	76	45	–	–	–	–	Activity [4]: 15%; Activity [3]: 0.7%
CO/N=C(\C(=O)N[C@@H]1C(=O)N2C(C(=O)O)=C(COC(N)=O)CS[C@H]12)c1ccco1	4.5 ×10⁵ /M/s	> 400	> 1.8	–	–	–	–	Activity [3]: 0.005%
CC1(C)S[C@@H]2[C@H](NC(=O)[C@H](N)c3ccc(O)cc3)C(=O)N2[C@H]1C(=O)O [AMOXICILLIN]	–	–	–	0.047 (≈ 0.129 µM)	6 (≈ 16.4 µM)	256 (≈ 701 µM)	1.5 (≈ 4.1 µM)	–
C[C@H]1[C@H](NC(=O)/C(=N\OC(C)(C)C(=O)O)c2csc(N)n2)C(=O)N1S(=O)(=O)O [AZTREONAM]	–	–	–	1 (≈ 2.3 µM)	0.19 (≈ 0.436 µM)	0.19 (≈ 0.436 µM)	1 (≈ 2.3 µM)	–
CO/N=C(\C(=O)N[C@@H]1C(=O)N2C(C(=O)O)=C(COC(C)=O)CS[C@H]12)c1csc(N)n1 [CEFOTAXIME]	–	–	–	< 0.016	0.064 (≈ 0.141 µM)	0.064 (≈ 0.141 µM)	0.032 (≈ 0.0703 µM)	–
CC(C)(O/N=C(\C(=O)N[C@@H]1C(=O)N2C(C(=O)[O-])=C(C[n+]3ccccc3)CS[C@H]12)c1csc(N)n1)C(=O)O [CEFTAZIDIME]	–	–	–	4 (≈ 7.32 µM)	0.5 (≈ 0.915 µM)	0.5 (≈ 0.915 µM)	4 (≈ 7.32 µM)	–
O=C(O)[C@H]1/C(=C/CO)O[C@@H]2CC(=O)N21 [CLAVULANIC ACID]	–	–	–	–	–	–	–	IC50 (Class D beta-lactamase): 2 µM
C[C@@H](O)[C@H]1C(=O)N2C(C(=O)O)=C(SCCNC=N)C[C@H]12 [IMIPENEM ANHYDROUS]	–	–	–	< 4	< 4	4 (≈ 13.4 µM)	< 4	–
C[C@@H](O)[C@H]1C(=O)N2C(C(=O)O)=C(S[C@@H]3CN[C@H](C(=O)N(C)C)C3)[C@H](C)[C@H]12 [MEROPENEM]	–	–	–	0.032 (≈ 0.0834 µM)	0.032 (≈ 0.0834 µM)	0.016 (≈ 0.0417 µM)	0.032 (≈ 0.0834 µM)	–
Cc1onc(-c2ccccc2)c1C(=O)N[C@@H]1C(=O)N2[C@@H]1SC(C)(C)[C@@H]2C(=O)O [OXACILLIN]	2.1 ×10⁷ /M/s	36	780	0.125 (≈ 0.311 µM)	–	–	> 256	Activity [3]: 25%
CC1(C)S[C@@H]2[C@H](NC(=O)Cc3ccccc3)C(=O)N2[C@H]1C(=O)O [PENICILLIN G]	8.3 ×10⁷ /M/s	10	830	0.023 (≈ 0.0688 µM)	24 (≈ 71.8 µM)	256 (≈ 766 µM)	2 (≈ 5.98 µM)	Activity [4]: 25.5%
CCN1CCN(C(=O)N[C@@H](C(=O)N[C@@H]2C(=O)N3[C@@H]2SC(C)(C)[C@@H]3C(=O)O)c2ccccc2)C(=O)C1=O [PIPERACILLIN]	–	–	–	0.016 (≈ 0.0309 µM)	1.5 (≈ 2.9 µM)	96 (≈ 185 µM)	48 (≈ 92.7 µM)	Activity [4]: 6.5%
CC1(C)[C@H](C(=O)O)N2C(=O)C[C@H]2S1(=O)=O [SULBACTAM]	–	–	–	–	–	–	–	IC50 (Class D beta-lactamase): 12 µM
C[C@]1(Cn2ccnn2)[C@H](C(=O)O)N2C(=O)C[C@H]2S1(=O)=O [TAZOBACTAM]	–	–	–	–	–	–	–	IC50 (Class D beta-lactamase): 0.16 µM
Class D beta-lactamase (Brachyspira pilosicoli), Q50H31 (protein) MSKKNFILIFIFVILISCKNTEKISNETTLIDNIFTNSNAEGTLVIYNLNDDKYIIHNKERAEQRFYPASTFKIYNSLIGLNEKAVKDVDEVFYKLMAKSFLESWAKDSNLRYAIKNSQVPAYKELARRIGIKKMKENIEKLDFGNKSIGDSVDTFWLEGPLEISAMEQVKLLTKLAQNELQYPIEIQKAISDITITRANLHITLHGKTGLADSKNMTTEPIGWFVGWLEENDNIYVFALNIDNINSDDLAKRINIVKESLKALNLLK	–	–	–	–	–	–	–	kcat/Km [9]: 2.5 ×10⁵ /M/s; kcat/Km [10]: 6.5 ×10⁴ /M/s; kcat/Km [11]: 1.5 ×10⁵ /M/s; kcat/Km [12]: 6.4 ×10⁴ /M/s; kcat/Km [13]: 9.8 ×10⁵ /M/s; Km [14]: 19 µM; kcat [14]: 4.9 s⁻¹; Km [15]: 17 µM; kcat [15]: 1.1 s⁻¹; Km [16]: 43 µM; kcat [16]: 6.6 s⁻¹; kcat [17]: Not Active; Km [18]: 33 µM; kcat [18]: 2.1 s⁻¹; kcat [19]: Not Active; Km [20]: 115 µM; kcat [20]: 113 s⁻¹
